Calls of active or inactive are those of the source. No cut-off for these calls is given here. Where a SMILES comes first, the peptide text is derived from it.
Columns and labels:
Human metapneumovirus = assay: Antiviral activity against hMPV C-85473 infected in rhesus monkey LLC-MK2 cells after 3 days by RT-PCR; type: functional, organism-based; details: C-85473, LLC-MK2, 72 h
Summary of the method: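 Twofold serial dilutions of peptide mixed with 107 TCID50 virus in infection medium (Opti-MEM with 2 µg/ml trypsin) and added to LLC-MK2 cells. After 2 h, medium replaced with fresh medium containing the same peptide dilutions. Supernatants collected on day 3 and N gene quantified by real-time RT-PCR (TaqMan). IC50 from triplicate experiments.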

LLC-MK2 = assay: Cytotoxicity against rhesus monkey LLC-MK2 cells at 9 uM after 3 days by MTT assay; type: cell-based, Macaca mulatta; details: llc-mk2, 72 h
Summary of the method: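 Serial peptide dilutions in hMPV infection medium applied to LLC-MK2 cells for 3 days. MTT (1 mg/ml) added for 2 h at 37°C, dye solubilized in acidic isopropanol, absorbance read at 570. Absorbance below that of control cells taken as cytotoxicity.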

Mus musculus [1] = organism: Mus musculus; assay: Effect on pulmonary inflammation in BALB/c mouse lung assessed as change in perivascular inflammation after 5 days by histopathological analysis; type: functional, organism-based
Summary of the method: (§1)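 Female BALB/c mice, 4-6 weeks old, received intranasal hMPV C-85473 (2 x 106 TCID50/ml, 70 µl) or PBS, with or without 7 µM synthetic peptide by the same route. Six lungs/group taken on day 5, fixed in 10% buffered formalin, paraffin-embedded, cut at 5 µm, stained with H&E. Each inflammation type scored on a 0-4 scale.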

Mus musculus [2] = organism: Mus musculus; assay: Effect on pulmonary inflammation in BALB/c mouse lung assessed as change in peribronchiolar inflammation after 5 days by histopathological analysis; type: functional, organism-based; summary of the method: as §1
Mus musculus [3] = organism: Mus musculus; assay: Effect on airway obstruction in hMPV infected BALB/c mouse assessed as decrease in enhanced pause treated simultaneously with viral challenge

IC50 (Human metapneumovirus) | Compound | Activity (LLC-MK2) | Activity (Mus musculus [1]) | Activity (Mus musculus [2]) | Activity (Mus musculus [3])
> 9 µM | CC[C@H](C)[C@H](NC(=O)[C@H](CCCNC(=N)N)NC(=O)[C@H](CC(N)=O)NC(=O)[C@H](CO)NC(=O)[C@H](CCC(N)=O)NC(=O)[C@H](CC(=O)O)NC(=O)[C@@H](NC(=O)[C@H](CC(C)C)NC(=O)[C@H](C)NC(=O)[C@H](CCC(N)=O)NC(=O)[C@H](CO)NC(=O)[C@H](CC(N)=O)NC(=O)[C@H](CCC(=O)O)NC(=O)[C@@H](NC(=O)[C@H](CO)NC(=O)[C@H](CCC(=O)O)NC(=O)[C@H](Cc1ccccc1)NC(=O)[C@@H](NC(=O)[C@H](CCC(N)=O)NC(=O)[C@H](CC(=O)O)NC(=O)[C@H](CC(C)C)NC(=O)[C@H](C)NC(=O)[C@@H](NC(=O)[C@H](CC(N)=O)NC(=O)[C@@H](N)Cc1ccccc1)C(C)C)C(C)C)[C@@H](C)CC)C(C)C)C(=O)N[C@@H](CC(C)C)C(=O)N[C@@H](CO)C(=O)N[C@@H](CO)C(=O)N[C@@H](C)C(=O)N[C@@H](CCC(=O)O)C(=O)O (H-FNVALDQVFESIENSQALVDQSNRILSSAE-OH) | Not Active |  |  | 
> 9 µM | CC[C@H](C)[C@H](NC(=O)[C@H](CCCNC(=N)N)NC(=O)[C@H](CC(N)=O)NC(=O)[C@H](CO)NC(=O)[C@H](CCC(N)=O)NC(=O)[C@H](CC(=O)O)NC(=O)[C@@H](NC(=O)[C@H](CC(C)C)NC(=O)[C@H](C)NC(=O)[C@H](CCC(N)=O)NC(=O)[C@H](CO)NC(=O)[C@H](CC(N)=O)NC(=O)[C@H](CCC(=O)O)NC(=O)[C@@H](NC(=O)[C@H](CO)NC(=O)[C@H](CCC(=O)O)NC(=O)[C@H](Cc1ccccc1)NC(=O)[C@@H](NC(=O)[C@H](CCC(N)=O)NC(=O)[C@H](CC(=O)O)NC(=O)[C@H](CC(C)C)NC(=O)[C@H](C)NC(=O)[C@@H](NC(=O)[C@H](CC(N)=O)NC(=O)[C@@H](N)Cc1ccccc1)C(C)C)C(C)C)[C@@H](C)CC)C(C)C)C(=O)N[C@@H](CC(C)C)C(=O)N[C@@H](CO)C(=O)N[C@@H](CO)C(=O)N[C@@H](C)C(=O)N[C@@H](CCC(=O)O)C(=O)N[C@@H](CCCCN)C(=O)NCC(=O)N[C@@H](CC(N)=O)C(=O)O (H-FNVALDQVFESIENSQALVDQSNRILSSAEKGN-OH) | Not Active |  |  | 
1.52 µM | CC[C@H](C)[C@H](NC(=O)[C@H](CCCNC(=N)N)NC(=O)[C@H](CC(N)=O)NC(=O)[C@H](CO)NC(=O)[C@H](CCC(N)=O)NC(=O)[C@H](CC(=O)O)NC(=O)[C@@H](NC(=O)[C@H](CC(C)C)NC(=O)[C@H](C)NC(=O)[C@H](CCC(N)=O)NC(=O)[C@H](CO)NC(=O)[C@H](CC(N)=O)NC(=O)[C@H](CCC(=O)O)NC(=O)[C@@H](NC(=O)[C@H](CO)NC(=O)[C@H](CCC(=O)O)NC(=O)[C@H](Cc1ccccc1)NC(=O)[C@@H](NC(=O)[C@H](CCC(N)=O)NC(=O)[C@H](CC(=O)O)NC(=O)[C@H](CC(C)C)NC(=O)[C@H](C)NC(=O)[C@@H](NC(=O)[C@H](CC(N)=O)NC(=O)[C@@H](N)Cc1ccccc1)C(C)C)C(C)C)[C@@H](C)CC)C(C)C)C(=O)N[C@@H](CC(C)C)C(=O)N[C@@H](CO)C(=O)N[C@@H](CO)C(=O)N[C@@H](C)C(=O)N[C@@H](CCC(=O)O)C(=O)N[C@@H](CCCCN)C(=O)NCC(=O)N[C@@H](CC(N)=O)C(=O)N[C@H](C(=O)NCC(=O)O)[C@@H](C)O (H-FNVALDQVFESIENSQALVDQSNRILSSAEKGNTG-OH) | Not Active |  |  | 
3.24 µM | CC[C@H](C)[C@H](NC(=O)[C@H](C)NC(=O)[C@@H](NC(=O)[C@@H](NC(=O)[C@H](CCC(=O)O)NC(=O)[C@H](CO)NC(=O)[C@H](CCC(=O)O)NC(=O)[C@@H](N)CC(C)C)C(C)C)[C@@H](C)O)C(=O)N[C@@H](CCCCN)C(=O)N[C@@H](CC(N)=O)C(=O)N[C@@H](C)C(=O)N[C@@H](CC(C)C)C(=O)N[C@@H](CCCCN)C(=O)N[C@@H](CCCCN)C(=O)N[C@H](C(=O)N[C@@H](CC(N)=O)C(=O)N[C@@H](CCC(=O)O)C(=O)N[C@@H](C)C(=O)N[C@H](C(=O)N[C@@H](CO)C(=O)N[C@H](C(=O)N[C@@H](CC(C)C)C(=O)NCC(=O)N[C@@H](CC(N)=O)C(=O)NCC(=O)N[C@H](C(=O)N[C@@H](CCCNC(=N)N)C(=O)N[C@H](C(=O)N[C@@H](CC(C)C)C(=O)N[C@@H](C)C(=O)N[C@H](C(=O)N[C@@H](C)C(=O)N[C@H](C(=O)N[C@@H](CCCNC(=N)N)C(=O)N[C@@H](CCC(=O)O)C(=O)O)C(C)C)[C@@H](C)O)C(C)C)C(C)C)[C@@H](C)O)C(C)C)[C@@H](C)O (H-LESEVTAIKNALKKTNEAVSTLGNGVRVLATAVRE-OH) | Not Active |  |  | 
> 9 µM | CC[C@H](C)[C@H](NC(=O)[C@H](CCCNC(=N)N)NC(=O)[C@H](CC(N)=O)NC(=O)[C@H](CO)NC(=O)[C@H](CCC(N)=O)NC(=O)[C@H](CC(=O)O)NC(=O)[C@@H](NC(=O)[C@H](CC(C)C)NC(=O)[C@H](C)NC(=O)[C@H](CCC(N)=O)NC(=O)[C@H](CO)NC(=O)[C@H](CC(N)=O)NC(=O)[C@H](CCC(=O)O)NC(=O)[C@@H](NC(=O)[C@H](CO)NC(=O)[C@H](CCC(=O)O)NC(=O)[C@H](Cc1ccccc1)NC(=O)[C@@H](NC(=O)[C@H](CCC(N)=O)NC(=O)[C@H](CC(=O)O)NC(=O)[C@H](CC(C)C)NC(=O)[C@H](C)NC(=O)[C@@H](NC(=O)[C@@H](N)CC(N)=O)C(C)C)C(C)C)[C@@H](C)CC)C(C)C)C(=O)N[C@@H](CC(C)C)C(=O)N[C@@H](CO)C(=O)N[C@@H](CO)C(=O)N[C@@H](C)C(=O)O (H-NVALDQVFESIENSQALVDQSNRILSSA-OH) | Not Active | inactive | inactive | inactive
3.31 µM | CC[C@H](C)[C@H](NC(=O)[C@H](CCCNC(=N)N)NC(=O)[C@H](CC(N)=O)NC(=O)[C@H](CO)NC(=O)[C@H](CCC(N)=O)NC(=O)[C@H](CC(=O)O)NC(=O)[C@@H](NC(=O)[C@H](CC(C)C)NC(=O)[C@H](C)NC(=O)[C@H](CCC(N)=O)NC(=O)[C@H](CO)NC(=O)[C@H](CC(N)=O)NC(=O)[C@H](CCC(=O)O)NC(=O)[C@@H](NC(=O)[C@H](CO)NC(=O)[C@H](CCC(=O)O)NC(=O)[C@H](Cc1ccccc1)NC(=O)[C@@H](NC(=O)[C@H](CCC(N)=O)NC(=O)[C@H](CC(=O)O)NC(=O)[C@H](CC(C)C)NC(=O)[C@H](C)NC(=O)[C@@H](NC(=O)[C@H](CC(N)=O)NC(=O)[C@H](Cc1ccccc1)NC(=O)[C@H](CCC(N)=O)NC(=O)[C@H](CC(=O)O)NC(=O)[C@H](CCC(=O)O)NC(=O)[C@@H]1CCCN1)C(C)C)C(C)C)[C@@H](C)CC)C(C)C)C(=O)N[C@@H](CC(C)C)C(=O)N[C@@H](CO)C(=O)N[C@@H](CO)C(=O)N[C@@H](C)C(=O)N[C@@H](CCC(=O)O)C(=O)N[C@@H](CCCCN)C(=O)NCC(=O)N[C@@H](CC(N)=O)C(=O)N[C@H](C(=O)NCC(=O)O)[C@@H](C)O (H-PEDQFNVALDQVFESIENSQALVDQSNRILSSAEKGNTG-OH) | Not Active |  |  | 
